≈ marks a conversion by molar mass, not a printed value. Calls of active or inactive are those of the source. The rule behind the calls is not given here.
Legend:
[1] = molecular target: Adenosine receptor A2a (Homo sapiens) (UniProt P29274); assay: Displacement of [3H]-ZM241385 from human adenosine A2A receptor expressed in HEK293 cell membranes at 0.1 uM after 90 mins relative to control
Outline: (§1)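 Membranes from HEK-293 cells stably transfected with human A1, A2A or A3 receptor, pretreated with 1 U/ml ADA. Membranes are incubated 90 min at room temperature with gentle agitation. Tracer and buffer per receptor: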

[2] = molecular target: T1, Adenosine receptor A3 (Homo sapiens) (UniProt P0DMS8); assay: Displacement of [3H]-HEMADO from human adenosine A3 receptor expressed in HEK293 cell membranes at 1 uM after 90 mins relative to control; outline: as §1
T1 sequence (whole entry): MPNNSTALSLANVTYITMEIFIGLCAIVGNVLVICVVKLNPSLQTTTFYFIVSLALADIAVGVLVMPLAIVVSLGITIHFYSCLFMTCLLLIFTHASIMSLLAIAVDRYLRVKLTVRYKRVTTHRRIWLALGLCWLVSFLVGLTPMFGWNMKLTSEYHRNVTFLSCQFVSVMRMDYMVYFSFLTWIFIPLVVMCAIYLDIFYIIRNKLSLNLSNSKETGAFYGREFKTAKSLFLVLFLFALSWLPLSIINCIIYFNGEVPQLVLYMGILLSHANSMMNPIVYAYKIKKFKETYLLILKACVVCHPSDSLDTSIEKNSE

[3] = Half life in C57BL/6J mouse at 10 mg/kg, po; format: ADME, organism-based; settings: in vivo
Outline: (§2)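 Oral dosing at 10 mg/Kg in C57BL/6J mice. Vehicle is DMAC (10%), CrEL (10%), PEG300 (10%) in water, pH ~9, or, for one compound, DMSO (10%), CrEL (10%), PEG300 (10%) in water, pH ~7.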

[4] = AUC (0 to t) in C57BL/6J mouse at 10 mg/kg, po; format: ADME, organism-based; settings: in vivo; outline: as §2
[5] = molecular target: T2, Adenosine receptor A1 (Homo sapiens) (UniProt P30542); assay: Displacement of [3H]-DPCPX from human adenosine A1 receptor expressed in HEK293 cell membranes at 0.1 uM after 90 mins relative to control; outline: as §1
T2 sequence (whole entry): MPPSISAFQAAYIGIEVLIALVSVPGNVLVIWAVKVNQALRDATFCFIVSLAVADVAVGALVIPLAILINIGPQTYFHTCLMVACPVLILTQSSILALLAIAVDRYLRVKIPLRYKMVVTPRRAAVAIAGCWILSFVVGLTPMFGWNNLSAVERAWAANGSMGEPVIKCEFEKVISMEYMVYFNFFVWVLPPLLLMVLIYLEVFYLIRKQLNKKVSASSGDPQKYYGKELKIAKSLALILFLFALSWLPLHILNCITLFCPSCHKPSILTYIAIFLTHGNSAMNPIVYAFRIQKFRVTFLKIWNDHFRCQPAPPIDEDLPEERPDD

Adenosine receptor A2b [6] = molecular target: T3, Adenosine receptor A2b (Homo sapiens, UniProt P29275); assay: Displacement of [3H]-MRS-1754 from human adenosine A2B receptor expressed in HEK293 cell membranes after 90 mins; settings: read-out: Ki
T3 sequence (P29275 whole entry): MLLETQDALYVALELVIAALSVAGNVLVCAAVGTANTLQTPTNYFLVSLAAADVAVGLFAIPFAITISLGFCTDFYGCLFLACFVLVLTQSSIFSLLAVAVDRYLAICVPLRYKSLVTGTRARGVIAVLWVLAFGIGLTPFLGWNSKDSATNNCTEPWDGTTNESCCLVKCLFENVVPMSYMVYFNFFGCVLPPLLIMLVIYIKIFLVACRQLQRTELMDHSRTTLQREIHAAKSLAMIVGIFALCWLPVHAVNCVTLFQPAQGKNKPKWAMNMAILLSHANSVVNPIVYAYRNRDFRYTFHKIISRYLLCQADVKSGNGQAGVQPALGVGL
Outline: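 Membranes from HEK-293 cells stably expressing human A2B, ADA-treated, incubated with 1.6 nM [3H]-MRS-1754 in 50 mM Tris pH 6.5, 5 mM MgCl2, 1 mM EDTA, 1 U/ml ADA. Incubation 90 min at room temperature. Filtration; nonspecific binding with 100 µM NECA. Eight compound concentrations, each in triplicate; Ki derived by fitting.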

Liver [7] = assay: Metabolic stability in mouse liver microsomes; format: ADME, microsome
[8] = Oral bioavailability in C57BL/6J mouse at 10 mg/kg; format: ADME, organism-based; settings: in vivo; outline: as §2
[9] = Cmax in C57BL/6J mouse at 10 mg/kg, po; format: ADME, organism-based; set-up: dose 10 mg/kg, route oral; settings: in vivo; outline: as §2
Adenosine receptor A2b [10] = molecular target: T3, Adenosine receptor A2b; assay: Antagonist activity at human adenosine A2B receptor expressed in mouse NIH/3T3 cells assessed as inhibition of NECA-induced IL-6 release incubated for 15 mins followed by agonist treatment for 15 mins by HTRF assay; format: cell-based
Liver [11] = assay: Metabolic stability in rat liver microsomes; format: ADME, microsome
[12] = Aqueous solubility of the compound at pH 7.4; format: physicochemical
Outline: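 Aqueous solubility measured at pH 7.4.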

Adenosine receptor A2b [13] = molecular target: T3, Adenosine receptor A2b; assay: Antagonist activity at human adenosine A2B receptor expressed in HEK293 cells assessed as inhibition of NECA-induced increase in cAMP accumulation incubated for 15 mins followed by agonist treatment for 15 mins by HTRF assay; format: functional, cell-based
Outline: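 HEK-293 cells overexpressing human A2B, 24 h cultures, are pretreated with 1 U/mL ADA for 90 min at 37°C. Cells are harvested and preincubated with increasing compound concentrations for 15 min at room temperature in DMEM with ADA.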

Liver [14] = assay: Metabolic stability in human liver microsomes; format: ADME, microsome
HepG2 = assay: Cytotoxicity against human HepG2 cells; format: cell-based
MDCK = assay: Cytotoxicity against MDCK cells; format: cell-based; settings: Canis lupus familiaris
[15] = Inhibition of CYP450 (unknown origin); format: ADME, Homo sapiens
Mus musculus [16] = assay: Antiinflammatory activity in […] allergic asthma mouse model assessed as inhibition of airway hyper-responsiveness at 3 mg/kg administered ip bid; format: functional, organism-based
[17] = molecular target: Voltage-gated inwardly rectifying potassium channel KCNH2 (Homo sapiens, UniProt Q12809); assay: Inhibition of human ERG
Mus musculus [18] = assay: Antiinflammatory activity in ovalbumin-induced allergic asthma mouse model assessed as reduction in total cell count in bronchoalveolar lavage fluid at 3 mg/kg administered ip bid; format: functional, organism-based
P-gp = assay: Substrate activity at P-gp (unknown origin) assessed as ratio of permeability from basolateral to apical side over apical to basolateral side; format: ADME; settings: human, not told

Chain of Adenosine receptor A2a (Homo sapiens) (P29274 whole entry): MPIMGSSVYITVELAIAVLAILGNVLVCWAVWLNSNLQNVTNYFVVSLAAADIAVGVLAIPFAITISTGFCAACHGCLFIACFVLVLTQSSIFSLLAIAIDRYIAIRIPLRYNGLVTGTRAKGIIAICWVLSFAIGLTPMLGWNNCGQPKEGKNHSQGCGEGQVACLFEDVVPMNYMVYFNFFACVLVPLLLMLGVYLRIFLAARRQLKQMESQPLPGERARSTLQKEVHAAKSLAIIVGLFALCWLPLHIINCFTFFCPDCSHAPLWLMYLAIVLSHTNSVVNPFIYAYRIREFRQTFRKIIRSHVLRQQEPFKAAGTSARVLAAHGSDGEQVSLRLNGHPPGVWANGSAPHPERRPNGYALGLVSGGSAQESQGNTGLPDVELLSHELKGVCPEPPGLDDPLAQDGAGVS
Chain of Voltage-gated inwardly rectifying potassium channel KCNH2 (Q12809 whole entry): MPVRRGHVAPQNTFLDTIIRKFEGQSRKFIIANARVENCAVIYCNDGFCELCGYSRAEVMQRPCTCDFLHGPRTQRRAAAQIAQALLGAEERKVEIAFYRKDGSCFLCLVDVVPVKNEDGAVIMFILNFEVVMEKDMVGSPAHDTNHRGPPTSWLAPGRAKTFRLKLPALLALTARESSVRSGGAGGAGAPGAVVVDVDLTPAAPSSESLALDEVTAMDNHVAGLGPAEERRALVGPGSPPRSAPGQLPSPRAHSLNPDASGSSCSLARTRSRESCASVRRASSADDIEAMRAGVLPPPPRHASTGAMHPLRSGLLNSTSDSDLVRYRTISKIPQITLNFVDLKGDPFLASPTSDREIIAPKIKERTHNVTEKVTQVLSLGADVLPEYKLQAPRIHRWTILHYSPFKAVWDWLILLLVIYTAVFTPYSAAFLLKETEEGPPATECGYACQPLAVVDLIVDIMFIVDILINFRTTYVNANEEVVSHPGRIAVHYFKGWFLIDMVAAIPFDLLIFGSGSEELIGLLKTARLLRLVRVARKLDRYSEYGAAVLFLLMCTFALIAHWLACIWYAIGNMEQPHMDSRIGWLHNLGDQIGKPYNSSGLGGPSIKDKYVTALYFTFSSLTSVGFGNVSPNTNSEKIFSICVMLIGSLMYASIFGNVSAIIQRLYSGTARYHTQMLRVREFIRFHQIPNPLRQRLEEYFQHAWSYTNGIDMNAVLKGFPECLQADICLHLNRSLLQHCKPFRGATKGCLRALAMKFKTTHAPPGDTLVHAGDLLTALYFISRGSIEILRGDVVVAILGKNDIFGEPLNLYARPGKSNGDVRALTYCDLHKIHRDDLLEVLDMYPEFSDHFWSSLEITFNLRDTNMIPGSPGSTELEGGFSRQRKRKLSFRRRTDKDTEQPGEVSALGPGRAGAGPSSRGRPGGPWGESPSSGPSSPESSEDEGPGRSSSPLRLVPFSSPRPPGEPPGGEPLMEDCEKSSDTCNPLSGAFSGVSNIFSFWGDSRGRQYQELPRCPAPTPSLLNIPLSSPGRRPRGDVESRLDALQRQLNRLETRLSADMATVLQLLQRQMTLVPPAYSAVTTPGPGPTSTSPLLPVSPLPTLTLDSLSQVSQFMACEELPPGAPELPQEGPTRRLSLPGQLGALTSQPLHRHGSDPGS

Structure (SMILES)	inhibition [1] [%]	inhibition [2] [%]	half-life [3] [h]	AUC(0-t) [4] [µM·h]	inhibition [5] [%]	Ki (Adenosine receptor A2b [6]) [µM]	Stability (Liver [7])	bioavailability [8] [%]	Cmax [9] [µM]	IC50 (Adenosine receptor A2b [10]) [µM]	Stability (Liver [11])	solubility [12] [µM]	Ki (Adenosine receptor A2b [13]) [µM]	Stability (Liver [14])	further results
CCCn1c(=O)c2[nH]c(-c3cnn(CC#Cc4cccc(OC(F)(F)F)c4)c3)nc2n(CC)c1=O	37	0	6.1	60	17	0.013	Stable	76	13	0.107	Stable	21 (≈ 10.2 µg/mL)	0.008	Stable	IC50 (HepG2): > 100 µM; IC50 (MDCK): > 100 µM; IC50 [15]: > 10 µM; inhibition (Mus musculus [16]): Active; IC50 [17]: > 25 µM; Activity (Mus musculus [18]): Active
CCCn1c(=O)c2[nH]c(-c3cnn(CC#Cc4ccccc4C(F)(F)F)c3)nc2n(CCC)c1=O	29	25			52	0.029									

The next compounds have a lower Ki (Adenosine receptor A2b [6]) than those just listed; values first:

inhibition [1] [%]	inhibition [2] [%]	half-life [3] [h]	AUC(0-t) [4] [µM·h]	inhibition [5] [%]	Ki (Adenosine receptor A2b [6]) [µM]	Stability (Liver [7])	bioavailability [8] [%]	Cmax [9] [µM]	IC50 (Adenosine receptor A2b [10]) [µM]	Stability (Liver [11])	solubility [12] [µM]	Ki (Adenosine receptor A2b [13]) [µM]	Stability (Liver [14])	Structure (SMILES)	further results
27	6	5	67	39	0.0036	Stable	42	6.6	0.09	Stable	< 6	0.0088	Stable	CCCn1c(=O)c2[nH]c(-c3cnn(CC#Cc4cccc(OC(F)(F)F)c4)c3)nc2n(CCC)c1=O	
32	0	1.8	2.2	20	0.0053	Stable	10	1.9	2	Stable	529 (≈ 244 µg/mL)	0.0018	Stable	CCCn1c(=O)c2[nH]c(-c3cnn(CC#Cc4cccc(C(=O)O)c4)c3)nc2n(CCC)c1=O	efflux ratio (P-gp): 12
33	0			14	0.0028									CCCn1c(=O)[nH]c2nc(-c3cnn(CC#Cc4cccc(OC(F)(F)F)c4)c3)[nH]c2c1=O	

— ChEMBL document CHEMBL4020725, “Design and synthesis of novel xanthine derivatives as potent and selective A2B adenosine receptor antagonists for the treatment of chronic inflammatory airway diseases” (Eur J Med Chem, 2017)
